# Experimental data published in ChEMBL document CHEMBL4351018, “Novel phenanthridin-6(5H)-one derivatives as potent and selective BET bromodomain inhibitors: Rational design, synthesis and biological evaluation” (Eur J Med Chem, 2019).
# Molecular target: Bromodomain-containing protein 4 (Homo sapiens, UniProt O60885)
# Test: Inhibition of recombinant human His-tagged BRD4 bromodomain 1/2 (2 to 1362 residues) expressed in […] insect cells using biotinylated H4(1 to 21)K5/8/12/16Ac peptide as substrate preincubated for 30 mins followed by substrate addition and measured after 30 mins by Alpha screen assay
# Details: not given
row,SMILES,IC50
1,O=c1[nH]c2ccc(NS(=O)(=O)c3ccc4ccccc4c3)cc2c2ccccc12,7.23 µM
2,O=c1[nH]c2ccc(NS(=O)(=O)C3CCCCC3)cc2c2ccccc12,5.92 µM
3,O=c1[nH]c2ccc(NS(=O)(=O)c3cccs3)cc2c2ccccc12,6.74 µM
4,O=c1[nH]c2ccc(NS(=O)(=O)C3CCCC3)cc2c2ccccc12,6.17 µM
5,O=C(Nc1ccc2[nH]c(=O)c3ccccc3c2c1)c1ccccc1,18.6 µM
6,O=c1[nH]c2ccc(NS(=O)(=O)c3ccc4c(c3)CCO4)cc2c2ccccc12,13.1 µM
7,CCCS(=O)(=O)Nc1ccc2[nH]c(=O)c3ccccc3c2c1,6.71 µM
8,O=C(Nc1ccccc1)Nc1ccc2[nH]c(=O)c3ccccc3c2c1,9.93 µM
9,O=C(Nc1ccc2[nH]c(=O)c3ccccc3c2c1)Oc1ccccc1,6.02 µM

# The next compounds have a lower IC50 than those just listed; values first:
row,IC50,SMILES
1,1.32 µM,COc1ccc(S(=O)(=O)Nc2ccc3[nH]c(=O)c4ccccc4c3c2)cc1
2,5.54 µM,CCCCS(=O)(=O)Nc1ccc2[nH]c(=O)c3ccccc3c2c1
3,5.17 µM,O=c1[nH]c2ccc(NS(=O)(=O)Cc3ccccc3)cc2c2ccccc12
4,0.93 µM,COc1cc(Cl)ccc1S(=O)(=O)Nc1ccc2oc(=O)ccc2c1
5,1.25 µM,O=c1[nH]c2ccc(NS(=O)(=O)c3ccccc3Cl)cc2c2ccccc12
6,0.79 µM,O=c1[nH]c2ccc(NS(=O)(=O)c3cccc(Cl)c3)cc2c2ccccc12
7,0.85 µM,O=c1[nH]c2ccc(NS(=O)(=O)c3ccc(Cl)cc3)cc2c2ccccc12
8,1.64 µM,O=c1[nH]c2ccc(NS(=O)(=O)c3ccccc3)cc2c2ccccc12
9,1.13 µM,CC(C)(C)c1ccc(S(=O)(=O)Nc2ccc3[nH]c(=O)c4ccccc4c3c2)cc1
10,1.79 µM,N#Cc1cccc(S(=O)(=O)Nc2ccc3[nH]c(=O)c4ccccc4c3c2)c1
11,0.48 µM,COc1ccccc1S(=O)(=O)Nc1ccc2[nH]c(=O)c3ccccc3c2c1

# Tested on: A549
# Test: Antiproliferative activity against human A549 cells incubated for 48 hrs by MTT assay
# Format: functional, cell-based
# Details: A549, 48 h
# Summary of the method: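 Cells kept in DMEM or RPMI 1640 with 10% FBS at 37 °C, 5% CO2. MTT added for 4 h at 37 °C, formazan dissolved in DMSO, OD read at 570 nm. Survival % taken relative to blank and control wells. Triplicate runs; IC50 from curve fit.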
row,IC50,SMILES
1,4.63 µM,COc1cc(Cl)ccc1S(=O)(=O)Nc1ccc2oc(=O)ccc2c1
